Activity calls are given as the source filed them. The rule behind the calls is not given here.
Key:
[1] = biological target: T1, P2X purinoceptor 1 (Rattus norvegicus) (UniProt P47824); experiment: Inhibition of inward ion current elicited by ATP at P2X1 receptor expressed in Xenopus oocytes at 10 uM; type: functional, cell-based; conditions: Oocyte
T1 sequence (whole entry): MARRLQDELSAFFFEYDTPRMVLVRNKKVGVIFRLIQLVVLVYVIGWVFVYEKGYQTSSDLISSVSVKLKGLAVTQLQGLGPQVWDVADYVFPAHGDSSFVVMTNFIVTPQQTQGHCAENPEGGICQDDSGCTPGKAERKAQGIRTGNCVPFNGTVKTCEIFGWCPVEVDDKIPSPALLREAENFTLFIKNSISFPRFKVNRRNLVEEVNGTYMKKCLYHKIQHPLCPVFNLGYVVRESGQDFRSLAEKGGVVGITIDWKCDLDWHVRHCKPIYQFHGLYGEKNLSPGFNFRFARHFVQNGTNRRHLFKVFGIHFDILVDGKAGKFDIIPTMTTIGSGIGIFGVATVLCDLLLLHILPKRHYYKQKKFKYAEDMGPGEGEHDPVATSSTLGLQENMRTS

[2] = biological target: T2, P2X purinoceptor 1 (Rattus norvegicus, UniProt P47824); experiment: Inhibition of inward ion current elicited by ATP at P2X1 receptor expressed in Xenopus oocytes; type: functional, cell-based, Oocyte
T2 sequence (P47824 whole entry): T1 sequence (whole entry)

[3] = biological target: T3, P2X purinoceptor 3 (Rattus norvegicus, UniProt P49654); experiment: Inhibition of inward ion current elicited by ATP was determined at recombinant P2X3 receptor expressed in Xenopus oocytes; type: functional, cell-based, Oocyte
T3 sequence (P49654 whole entry): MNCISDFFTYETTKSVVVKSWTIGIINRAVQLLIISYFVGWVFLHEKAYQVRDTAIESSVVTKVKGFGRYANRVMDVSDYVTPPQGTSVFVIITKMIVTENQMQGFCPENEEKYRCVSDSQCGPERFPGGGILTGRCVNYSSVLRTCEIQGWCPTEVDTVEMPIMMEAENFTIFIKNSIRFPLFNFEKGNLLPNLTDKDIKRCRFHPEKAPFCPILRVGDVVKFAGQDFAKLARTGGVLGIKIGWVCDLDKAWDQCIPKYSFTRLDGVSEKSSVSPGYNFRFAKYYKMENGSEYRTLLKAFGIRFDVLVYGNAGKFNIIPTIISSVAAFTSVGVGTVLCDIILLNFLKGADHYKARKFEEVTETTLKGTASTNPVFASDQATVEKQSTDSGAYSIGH

[4] = biological target: T4, P2X purinoceptor 2 (Rattus norvegicus, UniProt P49653); experiment: Inhibition of inward ion current elicited by ATP at P2X2 receptor expressed in Xenopus oocytes; type: functional, cell-based, Oocyte
T4 sequence (P49653 whole entry): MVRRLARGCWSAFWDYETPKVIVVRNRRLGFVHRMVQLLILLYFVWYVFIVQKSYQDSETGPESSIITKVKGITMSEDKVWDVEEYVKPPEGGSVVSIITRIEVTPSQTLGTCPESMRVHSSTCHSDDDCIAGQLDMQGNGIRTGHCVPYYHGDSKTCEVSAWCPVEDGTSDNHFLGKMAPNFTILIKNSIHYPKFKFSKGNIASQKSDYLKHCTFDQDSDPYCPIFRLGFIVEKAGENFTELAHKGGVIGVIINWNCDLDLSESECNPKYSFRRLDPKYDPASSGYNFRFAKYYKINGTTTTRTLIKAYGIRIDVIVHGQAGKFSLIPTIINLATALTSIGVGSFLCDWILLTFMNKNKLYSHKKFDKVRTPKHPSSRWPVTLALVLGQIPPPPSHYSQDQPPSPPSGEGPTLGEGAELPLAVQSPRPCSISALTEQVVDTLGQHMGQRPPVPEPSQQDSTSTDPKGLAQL

[5] = biological target: T5, P2X purinoceptor 7 (Homo sapiens) (UniProt Q99572); experiment: Percent inhibition of ATP-induced K+ efflux (with cations) in adherent HEK293 cells expressing human P2X7 receptor; type: functional, cell-based; conditions: concentration not given here
T5 sequence (whole entry): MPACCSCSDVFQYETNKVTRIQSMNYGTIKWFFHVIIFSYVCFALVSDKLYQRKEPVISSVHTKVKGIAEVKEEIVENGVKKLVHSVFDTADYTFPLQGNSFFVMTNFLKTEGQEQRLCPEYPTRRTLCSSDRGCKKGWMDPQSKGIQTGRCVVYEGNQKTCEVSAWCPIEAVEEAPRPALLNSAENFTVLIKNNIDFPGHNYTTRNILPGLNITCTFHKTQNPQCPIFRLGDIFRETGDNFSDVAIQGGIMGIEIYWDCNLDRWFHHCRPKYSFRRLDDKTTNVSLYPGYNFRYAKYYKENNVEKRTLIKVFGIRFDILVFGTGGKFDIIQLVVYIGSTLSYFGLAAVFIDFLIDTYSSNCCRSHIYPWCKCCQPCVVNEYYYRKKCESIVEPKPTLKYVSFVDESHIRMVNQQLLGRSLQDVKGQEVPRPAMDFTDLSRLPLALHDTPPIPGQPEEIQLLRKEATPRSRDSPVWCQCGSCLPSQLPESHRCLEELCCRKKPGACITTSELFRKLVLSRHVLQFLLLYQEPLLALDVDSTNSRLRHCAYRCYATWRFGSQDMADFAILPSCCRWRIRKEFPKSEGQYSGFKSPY
Method in brief: (§1)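 Adherent HEK293 cells stably expressing human P2X7, grown to 90% confluence, in saline with 1 mM MgCl₂ and 1.5 mM CaCl₂ (pH 7.5). Pretreated with 30 µM compound, then 3 mM ATP for 10 min at 37 °C. Cell K⁺ was extracted in 10% HNO₃ for 2 h and read by atomic absorbance relative to untreated cells. n=3, each in duplicate.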

[6] = biological target: T5, P2X purinoceptor 7 (Homo sapiens); experiment: Percent inhibition of ATP-induced K+ efflux (ethidium influx) in suspended HEK293 cells expressing human P2X7 receptor; type: functional, cell-based; conditions: concentration not given here
Method in brief: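 Trypsinised HEK293 cells stably expressing human P2X7 were suspended in divalent cation-free saline in a stirred cuvette at 37 °C with 20 µM ethidium bromide. Cells were treated with 30 µM compound, then 300 µM ATP.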

[7] = biological target: T5, P2X purinoceptor 7 (Homo sapiens); experiment: Percentage inhibition of ATP-induced K+ efflux (cation free) in adherent HEK293 cells expressing human P2X7 receptor; type: functional, cell-based; conditions: concentration not given here
Method in brief: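 Adherent HEK293 cells stably expressing human P2X7, in divalent cation-free saline (no added MgCl₂ or CaCl₂; pH 7.5). Pretreated with 30 µM compound, then 3 mM ATP for 10 min at 37 °C. Residual cell K⁺ was extracted in 10% HNO₃ for 2 h and measured by atomic absorbance against untreated cells. n=3, each in duplicate.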

[8] = biological target: P2Y purinoceptor 1 (Meleagris gallopavo) (UniProt P49652); experiment: Inhibition of 10 nM 2-MeS-ADP-stimulated phospholipase C in turkey erythrocyte membranes using [3H]inositol; IA means inactive; type: functional, cell membranes
Chain of P2Y purinoceptor 1 (Meleagris gallopavo) (P49652 whole entry): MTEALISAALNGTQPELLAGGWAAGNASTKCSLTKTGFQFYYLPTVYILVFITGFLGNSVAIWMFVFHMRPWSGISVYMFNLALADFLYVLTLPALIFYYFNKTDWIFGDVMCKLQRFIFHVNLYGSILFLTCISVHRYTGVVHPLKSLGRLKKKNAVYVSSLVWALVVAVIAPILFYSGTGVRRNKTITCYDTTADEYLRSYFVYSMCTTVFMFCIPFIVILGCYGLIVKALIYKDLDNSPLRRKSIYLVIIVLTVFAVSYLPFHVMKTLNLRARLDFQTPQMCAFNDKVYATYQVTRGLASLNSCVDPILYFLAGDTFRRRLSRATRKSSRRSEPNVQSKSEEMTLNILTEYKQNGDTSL
Method in brief: (§2)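 Turkey erythrocytes labelled 18-24 h at 37 °C with 2-[³H]myo-inositol in inositol-free DMEM, then lysed hypotonically (5 mM sodium phosphate pH 7.4, 5 mM MgCl₂, 1 mM EGTA) to make ghosts. Ghosts were incubated 5 min at 30 °C in pH 7.0 Hepes/KCl buffer with 1 µM GTPγS and 10 nM 2-MeSADP. Total [³H]inositol phosphates were measured by anion-exchange chromatography; 3-8 independent determinations.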

[9] = biological target: T1, P2X purinoceptor 1 (Rattus norvegicus); experiment: Inhibition of inward ion current elicited by ATP at P2X1 receptor expressed in Xenopus oocytes; IA means inactive; type: functional, cell-based; conditions: Oocyte
[10] = biological target: T6, P2X purinoceptor 2 (Rattus norvegicus) (UniProt P49653); experiment: Inhibition of inward ion current elicited by ATP at P2X2 receptor expressed in Xenopus oocytes; IA means inactive; type: functional, cell-based; conditions: Oocyte
T6 sequence (whole entry): T4 sequence (P49653 whole entry)

[11] = biological target: T7, P2Y purinoceptor 1 (Meleagris gallopavo, UniProt P49652); experiment: Inhibition of 10 nM 2-MeS-ADP-stimulated phospholipase C in turkey erythrocyte membranes using [3H]inositol; type: functional, cell membranes; method in brief: as §2
T7 sequence (P49652 whole entry): as above

[12] = biological target: T5, P2X purinoceptor 7 (Homo sapiens); experiment: Inhibition of ATP-induced K+ efflux (with cations) in adherent HEK293 cells expressing human P2X7 receptor; type: functional, cell-based; conditions: concentration not given here; method in brief: as §1
[13] = biological target: T8, P2X purinoceptor 3 (Rattus norvegicus) (UniProt P49654); experiment: Inhibition of inward ion current elicited by ATP at recombinant P2X3 receptor expressed in Xenopus oocytes at 10 uM; type: functional, cell-based; conditions: Oocyte
T8 sequence (whole entry): T3 sequence (P49654 whole entry)

[14] = biological target: T7, P2Y purinoceptor 1; experiment: Inhibition of 10 nM 2-MeS-ADP-stimulated phospholipase C in turkey erythrocyte membrane; type: functional, cell membranes; method in brief: as §2
[15] = biological target: T9, P2X purinoceptor 4 (Rattus norvegicus, UniProt P51577); experiment: Inhibition of inward ion current elicited by ATP at rat P2X4 receptor (wild type); type: functional
T9 sequence (P51577 whole entry): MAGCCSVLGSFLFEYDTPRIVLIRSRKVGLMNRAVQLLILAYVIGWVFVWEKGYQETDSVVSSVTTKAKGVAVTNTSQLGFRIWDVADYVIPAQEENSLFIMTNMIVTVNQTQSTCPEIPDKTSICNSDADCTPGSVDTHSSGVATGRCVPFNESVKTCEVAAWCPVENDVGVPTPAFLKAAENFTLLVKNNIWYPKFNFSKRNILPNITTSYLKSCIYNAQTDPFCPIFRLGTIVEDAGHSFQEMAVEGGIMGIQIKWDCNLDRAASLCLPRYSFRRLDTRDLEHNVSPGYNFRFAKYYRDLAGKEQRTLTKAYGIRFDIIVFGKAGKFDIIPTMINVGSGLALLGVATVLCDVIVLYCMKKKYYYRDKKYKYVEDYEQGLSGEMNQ

[16] = biological target: T10, P2X purinoceptor 6 (Rattus norvegicus, UniProt P51579); experiment: Inhibition of inward ion current elicited by ATP at rat P2X6 receptor (mutant type); type: functional
Target sequence in this assay (P51579 whole entry, looked up): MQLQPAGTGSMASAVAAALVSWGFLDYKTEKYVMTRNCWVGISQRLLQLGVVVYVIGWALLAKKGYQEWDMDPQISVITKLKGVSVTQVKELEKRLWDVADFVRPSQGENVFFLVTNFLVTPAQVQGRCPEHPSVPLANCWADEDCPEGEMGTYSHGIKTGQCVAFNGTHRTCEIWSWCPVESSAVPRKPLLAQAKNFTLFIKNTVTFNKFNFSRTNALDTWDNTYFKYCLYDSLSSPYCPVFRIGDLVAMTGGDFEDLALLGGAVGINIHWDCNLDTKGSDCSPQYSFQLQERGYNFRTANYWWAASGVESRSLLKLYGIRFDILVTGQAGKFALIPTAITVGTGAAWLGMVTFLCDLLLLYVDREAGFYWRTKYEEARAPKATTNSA

[17] = biological target: T10, P2X purinoceptor 6; experiment: Inhibition of inward ion current elicited by ATP at rat P2X6 receptor (wild type); type: functional
Target sequence in this assay (P51579 whole entry): as the sequence (P51579 whole entry, looked up) above

[18] = biological target: P2X purinoceptor 4 (Rattus norvegicus, UniProt P51577); experiment: Inhibition of inward ion current elicited by ATP at rat P2X4 receptor (mutant type); type: functional

| IC50 [2] [nM] | IC50 [4] [nM] | inhibition [5] [%] | inhibition [6] [%] | inhibition [7] [%] | IC50 [11] [nM] | Compound | further results |
| --- | --- | --- | --- | --- | --- | --- | --- |
|  |  |  |  |  |  | Cc1nc(/N=N/c2cc(S(=O)(=O)O)ccc2Cl)c2c(c1O)COP(=O)(O)OC2 | inhibition [1]: 43% |
| 37 | 486 |  |  |  |  | Cc1nc(/N=N/c2cc(C(=O)O)ccc2C(=O)O)c(CP(=O)(O)O)c(C=O)c1O | IC50 [3]: 330 nM |
|  |  | 37 | 100 | 24 |  | CNc1ncnc2c1ncn2[C@H]1C[C@H](OP(=O)(O)O)[C@@H](COP(=O)(O)O)O1 |  |
|  |  |  |  |  |  | Cc1ncc(COP(=O)(O)O)c(COP(=O)(O)O)c1O | Inhibition activity [8]: inactive; IA [9]: inactive |
|  |  | -1 | 17 | -5 |  | Cc1nc(/N=N/c2cc(S(=O)(=O)O)ccc2S(=O)(=O)O)c2c(c1O)COP(=O)(O)OC2 | IA [10]: inactive; Inhibition activity [8]: inactive |
| 43 | 398 |  | 100 | 67 | 21400 | Cc1nc(/N=N/c2cc(S(=O)(=O)O)ccc2S(=O)(=O)O)c(COP(=O)(O)O)c(C=O)c1O [ISOPPADS] | inhibition [12]: 81% |
|  |  | -1 | 15 | -7 | 100000 | Cc1nc(/N=N/c2cc(S(=O)(=O)O)ccc2S(=O)(=O)O)c(COP(=O)(O)O)c(COP(=O)(O)O)c1O | inhibition [1]: 27% |
|  |  | -1 | 12 | -5 | 100000 | Cc1nc(/N=N/c2cc(S(=O)(=O)O)ccc2Cl)c(COP(=O)(O)O)c(COP(=O)(O)O)c1O | inhibition [1]: 78%; inhibition [13]: 30% |
| 42 | 1200 |  |  |  |  | Cc1nc(/N=N/c2ccccc2)c(COP(=O)(O)O)c(C=O)c1O | IC50 [14]: 54000 nM; IC50 [3]: 480 nM |
| 99 | 1600 |  |  |  | 16600 | Cc1nc(/N=N/c2ccc(S(=O)(=O)O)cc2S(=O)(=O)O)c(COP(=O)(O)O)c(C=O)c1O | IC50 [15]: > 500000 nM; IC50 [16]: 2000 nM; IC50 [3]: 240 nM; IC50 [17]: > 500000 nM; IC50 [18]: 2600 nM |
|  |  | -5 | 40 | -8 |  | Cc1nc(/N=N/c2cc(S(=O)(=O)O)ccc2Cl)c(CP(=O)(O)O)c(C=O)c1O |  |
